Series [1] addresses Glutamate [NMDA] receptor (Homo sapiens) (UniProt Q05586+Q12879+Q13224+O15399+O60391+Q14957+Q8TCU5). Briefly: Antagonist activity at NMDA receptor in human SH-SY5Y cells assessed as reduction in NMDA/glycine-stimulated calcium influx at 10 uM preincubated for 30 mins in presence of Mag-Fura-2/AM dye followed by NMDA/glycine stimulation and measured over 35 secs by fluorescence assay (reference value: 100%). The class given is cell-based. A digest of the protocol: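 SH-SY5Y cells loaded with ratiometric Ca indicator Mag-Fura-2/AM, incubated with compound at 10 µM for 30 min at 37 °C, then stimulated with concentrated NMDA/glycine solution; fluorescence change from cytosolic Ca rise read on plate reader. % NMDAr inhibition calculated relative to MK-801 (10 µM); DMSO vehicle. Mean of at least 9 independent experiments.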

Series [2] has as its target T1, Amine oxidase [flavin-containing] B (Homo sapiens, UniProt P27338).
T1 sequence (P27338 whole entry): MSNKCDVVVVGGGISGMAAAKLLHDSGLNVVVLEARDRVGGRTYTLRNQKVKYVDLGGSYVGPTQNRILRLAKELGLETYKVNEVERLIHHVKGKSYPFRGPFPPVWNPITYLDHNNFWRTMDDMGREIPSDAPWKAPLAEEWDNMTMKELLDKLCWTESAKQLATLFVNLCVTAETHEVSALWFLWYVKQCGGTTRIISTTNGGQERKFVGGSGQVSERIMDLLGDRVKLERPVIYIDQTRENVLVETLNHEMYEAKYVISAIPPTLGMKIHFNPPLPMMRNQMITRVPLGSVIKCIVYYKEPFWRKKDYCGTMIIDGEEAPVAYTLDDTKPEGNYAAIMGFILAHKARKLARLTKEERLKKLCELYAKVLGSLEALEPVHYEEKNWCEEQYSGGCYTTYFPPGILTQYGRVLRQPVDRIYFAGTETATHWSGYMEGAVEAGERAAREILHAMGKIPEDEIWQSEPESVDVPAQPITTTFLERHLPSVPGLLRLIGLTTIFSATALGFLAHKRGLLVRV
Briefly: Inhibition of recombinant human MAO-B using kynuramine as substrate after 20 mins by fluorescence assay.

Series [3] relates to SH-SY5Y. Briefly: Neuroprotective activity in human SH-SY5Y cells assessed as reduction in MPP+ induced cytotoxicity at 5 to 10 uM preincubated for 2 hrs followed by MPP+ addition measured after 48 hrs by MTT assay. The class given is functional, cell-based. On the technique in general: Tetrazolium dyes change colour on reduction, which living cells bring about.
Series [4] can be described thus: Cytotoxicity against human SH-SY5Y cells assessed as cell viability at 10 uM after 48 hrs by MTT assay (reference value: 100%). It counts as cell-based. The following applies: read-out: Activity. The essentials: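 SH-SY5Y cells exposed to compound at 10, 50 or 100 µM for 48 h; viability by MTT, read spectrophotometrically. DMSO vehicle-treated cells set as 100% viability. Mean ± SEM, n = 3 with four fields per repeat; ANOVA.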

In series [5] the test system is SH-SY5Y. The series is described as follows: Neuroprotective activity in human SH-SY5Y cells assessed as reduction in MPP+ induced cytotoxicity by measuring cell viability at 1 uM preincubated for 2 hrs followed by MPP+ addition and measured after 48 hrs by MTT assay (reference value: 45%). It counts as functional.
In series [6] the target is T2, Amine oxidase [flavin-containing] A (Homo sapiens, UniProt P21397).
T2 sequence (P21397 whole entry): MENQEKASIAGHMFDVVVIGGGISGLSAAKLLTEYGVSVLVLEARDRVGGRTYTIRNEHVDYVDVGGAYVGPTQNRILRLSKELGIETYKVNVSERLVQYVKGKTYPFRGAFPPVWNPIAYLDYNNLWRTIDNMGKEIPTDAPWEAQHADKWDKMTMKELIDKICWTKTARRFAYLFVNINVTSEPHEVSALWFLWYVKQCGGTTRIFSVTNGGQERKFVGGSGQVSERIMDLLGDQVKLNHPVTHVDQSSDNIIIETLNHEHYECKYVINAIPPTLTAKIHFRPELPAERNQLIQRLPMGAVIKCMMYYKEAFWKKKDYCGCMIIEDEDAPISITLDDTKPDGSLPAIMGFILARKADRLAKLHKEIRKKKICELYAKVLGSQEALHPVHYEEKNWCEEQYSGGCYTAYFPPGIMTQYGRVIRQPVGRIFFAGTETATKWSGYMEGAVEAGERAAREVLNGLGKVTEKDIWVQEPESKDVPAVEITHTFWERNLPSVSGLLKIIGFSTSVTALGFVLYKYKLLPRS
The series is described as follows: Inhibition of recombinant human MAO-A using kynuramine as substrate after 20 mins by fluorescence assay.

Series [7] deals with Voltage-gated L-type calcium channel (Homo sapiens, UniProt Q13936+Q13698+Q01668+O60840). The series is described as follows: Inhibition of voltage-dependent L-type calcium channel in human SH-SY5Y cells assessed as reduction in KCl-stimulated calcium influx at 100 uM preincubated for 30 mins in presence of Mag-Fura-2/AM dye followed by KCl stimulation and measured over 35 secs by fluorescence assay. To be noted: 35 s. The class given is cell-based.

Series [8] addresses T1, Amine oxidase [flavin-containing] B. The series is described as follows: Reversible inhibition of recombinant human MAO-B at 2 times IC50 preincubated up to 60 mins followed by kynuramine substrate addition and measured after 20 mins by fluorescence assay.
Series [9] addresses T2, Amine oxidase [flavin-containing] A. The series is described as follows: Irreversible inhibition of recombinant human MAO-A at 2 times IC50 preincubated up to 60 mins followed by kynuramine substrate addition and measured after 20 mins by fluorescence assay. The essentials:
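Recombinant human MAO-A is preincubated with inhibitor for 0, 15, 30 or 60 min, then the kynuramine reaction is started. Residual oxidation rate is read as 4-hydroxyquinoline fluorescence (RFU). Results are the mean of three independent experiments.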

For series [10], the target named is T1, Amine oxidase [flavin-containing] B. The series is described as follows: Inhibition of recombinant human MAO-B using kynuramine as substrate after 20 mins by fluorescence assay relative to control. The essentials:
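Recombinant human MAO-B oxidises kynuramine. The product, 4-hydroxyquinoline, is read by fluorescence in the supernatant (excitation 310 nm, emission 400 nm).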

Active and inactive are the calls of the source. The calls are words filed in the database; no cut-off is given here.

As a reminder, the inhibition is the relative decrease from the control value, in per cent. In the case of `C#CCNCc1ccc(CNC2C3C4CC5C6C4C2C6C2(OCCO2)C53)cc1` (stereo unspecified), the inhibition in series [1] was 63.9%.

Turning to `C#CCNCc1ccc(CNC23OC4C5C6CC(C7C6C4C72)C53)cc1` (stereo unspecified), the inhibition in [1] amounted to 31.4%.

With `C#CCNCc1ccc(C/N=C2/C3C4CC5C6C4C2C6C2(OCCO2)C53)cc1` (stereo unspecified), in series [1], the inhibition came out at 88.3%.

As for `COCCOC(=O)C1=C(C)NC(C)=C(C(=O)OC(C)C)C1c1cccc([N+](=O)[O-])c1` (stereo unspecified), in series [1], the inhibition entry is “inactive”.

Usually IC50 stands for the point on the concentration scale where inhibition reaches its midpoint. On to `c1ccc(CNC23OC4C5C6CC(C7C6C4C72)C53)cc1` (stereo unspecified), for which the IC50 in series [2] and in series [6] was above 100 µM throughout. In addition, the result in series [3] was Active. Also, the viability at 48 h, 10 µM in series [4] was found to be 86%. Further, in series [5], the Activity stood at 66%. Further, the inhibition in [1] was found to be 32.5%.

Take `Nc1ccc(C/N=C2/C3C4CC5C6C4C2C6C2(OCCO2)C53)cc1` (stereo unspecified): the inhibition in series [1] was found to be 63.1%.

As for `C#CCNC12OC3C4C5CC(C6C5C3C61)C42` (stereo unspecified), the “inhibition (INH)” value in [7] is given as “Not Active”. In addition, the inhibition result in series [1] was “inactive”.

Regarding `C#CCNCc1ccc(CN2C3C4C5CC6C7C5C3C7C2(O)C64)cc1` (stereo unspecified), the “inhibition (INH)” value in series [8] and in series [9] was “Active” each time. Further, the half-inhibitory concentration (IC50) came to 3.8 µM in [2] and 56.2 µM in series [6]. For the same molecule, the outcome in series [3] was Active. Besides, in series [4], the viability at 48 h, 10 µM was 98%. In series [5], the Activity came out at 43%. In [1], the inhibition turned out to be 0.6%.

`NCc1ccc(CNC2C3C4CC5C6C4C2C6C2(OCCO2)C53)cc1` (stereo unspecified): the inhibition result in series [1] was “inactive”.

With `c1cc(C/N=C2\C3C4CC5C6C4C2C6C2(OCCO2)C53)ccc1C/N=C1/C2C3CC4C5C3C1C5C1(OCCO1)C42` (stereo unspecified), in series [1], the inhibition is 70.5%.

Regarding `Nc1ccc(CNC23OC4C5C6CC(C7C6C4C72)C53)cc1` (stereo unspecified), the inhibition result in series [1] is “inactive”.

On to `NCc1ccc(C/N=C2/C3C4CC5C6C4C2C6C2(OCCO2)C53)cc1` (stereo unspecified), for which the inhibition in series [1] was 49.5%.

Consider `NCc1ccc(CN2C3C4C5CC6C7C5C3C7C2(O)C64)cc1` (stereo unspecified), for which the half-maximal inhibitory concentration (IC50) in [2] and in series [6] was above 100 µM each time. For the same molecule, in series [3], the outcome was Active. In series [4], the viability at 48 h, 10 µM turned out to be 107%. The Activity in series [5] is given as 46%. Moreover, the inhibition in series [1] was 59%.

For `ClCc1ccc(CNC23OC4C5C6CC(C7C6C4C72)C53)cc1` (stereo unspecified), in series [1], the inhibition was determined as 26.1%.

As for `C#CCN1C2C3C4CC5C6C4C2C6C1(O)C53` (stereo unspecified), the “inhibition (INH)” value in series [7] is on record as “Not Active”; in series [10], 6%. In addition, the inhibition in series [1] was 4%.

As to `Nc1ccc(CN2C3C4C5CC6C7C5C3C7C2(O)C64)cc1` (stereo unspecified), the IC50 in series [2] and in series [6] was above 100 µM in each case. In addition, the result in [3] was Active. Also, the viability at 48 h, 10 µM in [4] stood at 101%. In addition, the Activity in series [5] is on record as 31%. Moreover, the inhibition in series [1] came to 11.9%.

The values are drawn from ChEMBL document CHEMBL4330068, “Design, synthesis and evaluation of pentacycloundecane and hexacycloundecane propargylamine derivatives as multifunctional neuroprotective agents” (Eur J Med Chem, 2019).
